Screening results: PubChem BioAssay, several laboratories
Only some compounds are listed: those with a hit (about 29% of all), similar ones and a draw of the others.
CYP2C9 activ: activators of human CYP2C9. recombinant CYP2C9, luciferin-H conversion, luminescence; stronger effect = higher value; factor 1 = untreated enzyme, 0 = blocked. 96,000 compounds, 1.4% hits. activation factor at 5 µM. P11712;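 active = activation factor of 2 or more for CYP2C9 at a 5 µM dose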;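 note: 0 = sulfaphenazole-blocked wells and 1 = vehicle-only wells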
Target sequence (P11712 whole entry, looked up): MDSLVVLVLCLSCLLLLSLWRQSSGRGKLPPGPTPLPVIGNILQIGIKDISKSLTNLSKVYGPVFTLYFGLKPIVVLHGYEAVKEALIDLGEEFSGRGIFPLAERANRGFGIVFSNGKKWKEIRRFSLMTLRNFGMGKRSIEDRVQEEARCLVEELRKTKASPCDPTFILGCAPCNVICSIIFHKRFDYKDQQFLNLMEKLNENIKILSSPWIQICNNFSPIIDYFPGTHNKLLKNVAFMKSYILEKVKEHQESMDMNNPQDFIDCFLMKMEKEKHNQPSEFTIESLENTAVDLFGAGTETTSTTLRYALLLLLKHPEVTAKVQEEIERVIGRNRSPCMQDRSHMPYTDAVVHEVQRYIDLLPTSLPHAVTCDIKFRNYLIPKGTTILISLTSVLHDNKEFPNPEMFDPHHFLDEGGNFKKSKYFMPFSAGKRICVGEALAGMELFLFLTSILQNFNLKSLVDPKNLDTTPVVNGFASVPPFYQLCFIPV
Ecoli WT expand: blocks growth of wild type E. coli BW25113. OD600 absorbance. growth inhibition, % at 100 µM. 98,000 compounds, 0.15% hits. AID 710;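 active = growth inhibition above about 50% at one test dose, limit read from the data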;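 note: growth measured after 20 h incubation at 37 °C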
CYP2C19 activ: activators of human cytochrome P450 2C19. P33261. 96,000 tested, under 10 active. AID 1025. recombinant CYP2C19, luciferin-H EGE luminescence; stronger effect = higher value; 0 = fully inhibited enzyme, 1 = untreated enzyme. activation factor at 5 µM;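 active = activation factor of at least 2 at 5 µM in the primary screen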;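 note: 0 = wells with 2.5 mM tranylcypromine and 1 = vehicle-only wells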
CYP2C19 inhib: inhibitors of human CYP2C19 | AID 778 | CYP2C19 Supersomes, luciferin-H EGE luminescence, 30 min | inhibition, % at 5 µM | 96,000 compounds, 21% hits | P33261;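 active = CYP2C19 inhibition above a set limit at 5 µM in the primary screen, cut at about 50% in these data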;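 note: plate controls were negative control wells for no effect and 2.5 mM tranylcypromine positive control for full effect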
tolC growth inh: growth inhibitors of E. coli BW25113 tolC mutant. OD615. 65,000 compounds, 2.2% hits. growth inhibition, % at 10 µM (by protocol). AID 573;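 active = growth inhibition at or above a cutoff equal to the mean over every tested compound plus 3 SD, cut at about 60% in these data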;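 note: growth measured after 20 h incubation at 37 °C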
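Test system – E. coli BW25113 ΔtolC::kan, tolC deletion mutant strain · Detection – OD at 615 nm · Buffer or medium – LB with kanamycin 50 µg/mL · Times – 20 h compound exposure of bacteria at 37 °C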
CYP2C9 inhib: blocks human cytochrome P450 2C9; inhibition, % at 5 µM; CYP2C9 Supersomes, luciferin-H conversion, luminescence; 96,000 compounds, 20% hits; P11712;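 active = blocking of liver enzyme CYP2C9 beyond about 50% at 5 µM, limit read from the data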
Numbers without * were called inactive; . = no result shown.

SMILES	CYP2C9 activ	Ecoli WT expand	CYP2C19 activ	CYP2C19 inhib	tolC growth inh	CYP2C9 inhib
CCSc1nc(N)c2c3c(sc2n1)CN(C)CC3	1.2	10	0.8	19	-8	-19
CC(C)(C)NS(=O)(=O)c1cnc(Cl)c(Cl)c1	1	5	0.1	90*	.	-1
Cc1cc(=O)[nH]c(SCc2cccc(Br)c2)n1	0.3	3	0.7	33	17	74*
COc1ccc(NS(=O)(=O)c2ccc(NC(=O)c3cnn4c(C(F)F)cc(-c5ccc(C)cc5)nc34)cc2)cc1	0.4	-21	0.8	17	.	60*
CCOC(=O)C1=C(CSc2nc3c(cc2C#N)CN(C)CC3)OC(N)=C(C#N)C1c1ccc(Cl)cc1 (stereo not drawn)	0.6	4	0.7	32	.	44
N/C(=N/O)c1nc(N2CCCC2)nc(N(c2ccccc2)c2ccccc2)n1	0.9	-12	0.9	10	72*	7
CC(C)c1ccc(O)c(NC(=O)c2cccnc2)c1	0.5	-2	0.3	70*	.	48
O=C(NCC(=O)N(c1cccnc1)C(C(=O)NC1CCCCC1)c1cccnc1)c1ccco1 (stereo not drawn)	1	1	1	-4	-14	0
O=c1c2ccccc2ncn1Cc1ccco1	0.8	3	0.9	12	13	16
CCn1c(SCC(=O)OC(C)C)nnc1-c1cccc(Cl)c1	1.3	2	0.5	55*	-1	-27
O=C1CCC([N+](=O)[O-])C(c2ccc(Cl)cc2Cl)N1 (stereo not drawn)	1.1	-2	1	-1	.	-11
Oc1ccccc1-c1cc(-c2ccccc2Cl)[nH]n1	0.6	4	0.8	16	100*	45
O=C1CC(N2CCSCC2)C(=O)N1CCc1ccccc1 (stereo not drawn)	1.1	3	0.8	16	-11	-9
CC1CCc2cc(F)ccc2N1C(=O)C1(C)CC1(Cl)Cl (stereo not drawn)	0.6	10	0.4	56*	.	36
O=S(=O)(c1ccccc1)N1N=C(c2cccs2)CC1c1ccc(F)cc1 (stereo not drawn)	1.1	-2	1.1	-12	.	-12
COC(=O)c1ccsc1NC(=O)CN1CCN(c2ccc(F)cc2)CC1	0.1	-14	0.1	91*	70*	91*
Cc1ccc2[nH]c3c(N4CCCCCC4)ncnc3c2c1	0.6	-6	0.6	39	2	36
COC(=O)C(Cc1cnc(Cl)s1)(C(=O)OC)c1ccc([N+](=O)[O-])cc1	0.3	5	0.1	91*	.	73*
CCn1nnnc1SCC(=O)N1c2ccccc2CCc2ccccc21	0.3	9	0.1	91*	6	71*
O=C(CC(=O)N1CCN(c2ccccn2)CC1)Nc1ccc2nc3n(c(=O)c2c1)CCCCC3	0.2	-2	0.7	28	-18	78*
CCCNC(=S)N1CCC(c2nc3cc(C)c(C)cc3[nH]2)CC1	0.8	-3	0.8	23	.	16
COc1ccc(CCN(C)Cc2ccc(OC)c(OCc3ccccc3)c2)cc1OC	0.8	8	0.9	9	.	18
CCn1c(NC(=O)c2ccc(F)cc2)c2ccccc2nc1=O	0.8	0	0.3	72*	.	20
CCOC(=O)c1cnn(-c2nc(SC)nc3sc4c(c23)CCCC4)c1N	0.4	-31	1.1	-11	.	63*
Cc1onc(-c2ccccc2Cl)c1C(=O)Nc1nnc(Cc2ccc(Cl)cc2)s1	0.1	-13	0.9	10	.	88*
SMILES	CYP2C9 activ	Ecoli WT expand	CYP2C19 activ	CYP2C19 inhib	tolC growth inh	CYP2C9 inhib
O=C(CSc1nc2ccc(Cl)cc2[nH]1)NCc1ccco1	0.5	11	0.5	47	7	51*
COc1ccc(S(=O)(=O)N(CC(=O)N2CCOCC2)c2cc(Cl)ccc2OC)cc1OC	0.7	-3	0.9	10	-1	33
Cc1noc(/C=C/c2ccco2)c1S(=O)(=O)N1CCC(C(=O)N2CCc3ccccc3C2)CC1	0.3	-20	0.6	35	10	73*
COc1ccc(N=Cc2ccc(CNS(=O)(=O)c3ccc(Cl)cc3)o2)cc1	0.9	5	0.5	49	.	9
Cc1cc(C(=O)Nc2ccccc2C(F)(F)F)no1	1	4	1.1	-6	-21	2
O=C(Nc1ccon1)c1cccc(S(=O)(=O)N2CCCC2)c1	0.8	2	0.7	34	2	16
CCOC(=O)C1CCCN(C(=O)c2ccccc2SCCOC)C1 (stereo not drawn)	0.3	-1	0.4	61*	1	68*
Cc1ccc(S(=O)(=O)n2nc(OC(=O)c3c(-c4ccccc4Cl)noc3C)cc2N)cc1	0.1	-9	0.6	36	14	93*
O=C(Nn1cnnc1)c1ccncc1	0.9	0	1	0	-6	9
O=C(O)C(=O)/C(=C\c1ccccc1)c1ccc2ccccc2n1	0.8	-4	0.9	15	.	17
CCOC(=O)c1ccccc1NC(=O)CN(c1ccccc1OCC)S(C)(=O)=O	0.9	-4	0.9	9	-12	13
C1=CC2c3ccccc3NC(c3ccncc3)C2C1 (stereo not drawn)	0.3	-6	0.2	82*	2	73*
COc1ccc(C2CC(c3ccccc3)n3nnnc3N2)cc1 (stereo not drawn)	0.1	2	0	98*	.	87*
Cc1ccc(C)c(NS(=O)(=O)c2c(C)nn(C)c2C)c1	1	-3	0.8	19	-10	-1
CCCC(=O)c1c[nH]c(C(=O)NCc2ccco2)c1	1	4	0.9	11	.	4
COCCSc1ccccc1C(=O)N1CCN(Cc2ccc3c(c2)OCO3)CC1	0.8	3	0.9	12	-3	19
CCC(=O)N1c2ccc(S(=O)(=O)CCC(=O)NCc3ccc4c(c3)OCO4)cc2CC1C (stereo not drawn)	0.6	7	0.8	23	-24	42
Cc1ccc(Cl)cc1NC(=O)c1ccc(CSc2nnnn2C)cc1	1.2	0	1	1	.	-24
CCCCn1c(N)c(N(CCOC)C(=O)CSc2nc3ccc(C)cc3[nH]2)c(=O)[nH]c1=O	1.1	-5	1.1	-13	-5	-10
Cc1cccc(C)c1OCCCCCNCCO	1	-4	0.8	18	.	4
CCOC(=O)C1CN(S(=O)(=O)c2ccc(C)cc2)CCN1S(=O)(=O)c1ccc(C)cc1 (stereo not drawn)	0.2	-7	0	96*	28	78*
COC(=O)C1=C(C)N(C)C(=O)NC1c1ccc(C)cc1 (stereo not drawn)	0.7	-5	0.5	54*	-2	29
COc1ccc2c(c1)C(=O)N(c1ccccc1OC)C(=O)C2(C)C	0.4	9	0.2	84*	7	63*
CCOc1ccc(N(CC(=O)Nc2ccccc2C(=O)NCc2ccco2)S(C)(=O)=O)cc1	0.3	6	0.8	23	.	70*
O=C(CSc1nccn1Cc1ccccc1)Nc1nccs1	0.6	9	0.7	35	10	41
